Converted amounts (≈) assume the structure as drawn.
Tests used:
Pseudomonas aeruginosa [1] = assay: Antimicrobial activity against Pseudomonas aeruginosa ATCC 27853 at 200 ug/mL by disc-diffusion method; format: functional; conditions: read-out: IZ
Procedure, shortened: (§1)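 Kirby–Bauer disc diffusion: 5 mm paper discs soaked in compound solution in DMSO (100 or 200 µg/mL; reference drugs 200 µg/mL) and laid on inoculated Mueller-Hinton agar (bacteria) or Sabouraud agar (C. albicans, Aspergillus). DMSO discs were the control. Plates ran 24 h at 35 °C. Inhibition zone diameter was scored 0–10 mm R, 11–16 mm I, 17–25 mm S; triplicate.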

Proteus vulgaris [2] = assay: Antimicrobial activity against Proteus vulgaris at 100 ug/mL by disc-diffusion method; format: functional; conditions: read-out: IZ; procedure, shortened: as §1
Proteus vulgaris [3] = assay: Antimicrobial activity against Proteus vulgaris at 200 ug/mL by disc-diffusion method; format: functional; conditions: read-out: IZ; procedure, shortened: as §1
Klebsiella pneumoniae [4] = assay: Antimicrobial activity against Klebsiella pneumoniae at 100 ug/mL by disc-diffusion method; format: functional; conditions: read-out: IZ; procedure, shortened: as §1
Klebsiella pneumoniae [5] = assay: Antimicrobial activity against Klebsiella pneumoniae at 200 ug/mL by disc-diffusion method; format: functional; conditions: read-out: IZ; procedure, shortened: as §1
Klebsiella aerogenes [6] = assay: Antimicrobial activity against Enterobacter aerogenes at 100 ug/mL by disc-diffusion method; format: functional; conditions: read-out: IZ; procedure, shortened: as §1
Klebsiella aerogenes [7] = assay: Antimicrobial activity against Enterobacter aerogenes at 200 ug/mL by disc-diffusion method; format: functional; conditions: read-out: IZ; procedure, shortened: as §1
Staphylococcus aureus [8] = assay: Antimicrobial activity against Staphylococcus aureus ATCC 25923 at 100 ug/mL by disc-diffusion method; format: functional; conditions: read-out: IZ; procedure, shortened: as §1
Staphylococcus aureus [9] = assay: Antimicrobial activity against Staphylococcus aureus ATCC 25923 at 200 ug/mL by disc-diffusion method; format: functional; conditions: read-out: IZ; procedure, shortened: as §1
[10] = test system: Staphylococcus epidermidis; assay: Antimicrobial activity against Staphylococcus epidermidis at 100 ug/mL by disc-diffusion method; format: functional; conditions: read-out: IZ; procedure, shortened: as §1
[11] = test system: Staphylococcus epidermidis; assay: Antimicrobial activity against Staphylococcus epidermidis at 200 ug/mL by disc-diffusion method; format: functional; conditions: read-out: IZ; procedure, shortened: as §1
Streptococcus pyogenes [12] = assay: Antimicrobial activity against Streptococcus pyogenes at 100 ug/mL by disc-diffusion method; format: functional; conditions: read-out: IZ; procedure, shortened: as §1
Streptococcus pyogenes [13] = assay: Antimicrobial activity against Streptococcus pyogenes at 200 ug/mL by disc-diffusion method; format: functional; conditions: read-out: IZ; procedure, shortened: as §1
Streptococcus agalactiae [14] = assay: Antimicrobial activity against Streptococcus agalactiae at 100 ug/mL by disc-diffusion method; format: functional; conditions: read-out: IZ; procedure, shortened: as §1
Streptococcus agalactiae [15] = assay: Antimicrobial activity against Streptococcus agalactiae at 200 ug/mL by disc-diffusion method; format: functional; conditions: read-out: IZ; procedure, shortened: as §1
Candida albicans [16] = assay: Antimicrobial activity against Candida albicans ATCC 10231 at 100 ug/mL by disc-diffusion method; format: functional; conditions: read-out: IZ; procedure, shortened: as §1
Candida albicans [17] = assay: Antimicrobial activity against Candida albicans ATCC 10231 at 200 ug/mL by disc-diffusion method; format: functional; conditions: read-out: IZ; procedure, shortened: as §1
Aspergillus sp. [18] = assay: Antimicrobial activity against Aspergillus sp. at 100 ug/mL by disc-diffusion method; format: functional; conditions: read-out: IZ; procedure, shortened: as §1
Aspergillus sp. [19] = assay: Antimicrobial activity against Aspergillus sp. at 200 ug/mL by disc-diffusion method; format: functional; conditions: read-out: IZ; procedure, shortened: as §1
Pseudomonas aeruginosa [20] = assay: Antimicrobial activity against Pseudomonas aeruginosa ATCC 27853 after 24 hrs by microdilution assay; format: functional; conditions: ATCC 27853, 24 h
[21] = Lipophilicity, log kw in dioxane aqueous system at pH 3.5; format: physicochemical; conditions: buffer
Procedure, shortened: (§2)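 RP-HPLC on an octadecyl silica column (150 × 4.6 mm, 5 µm) at 22 ± 1 °C, flow 1.0 mL min⁻¹, UV detection at 254 nm. Mobile phase was methanol, acetonitrile or dioxane with water and 0.01 M phosphate buffer pH 3.5 containing 0.05 M DEA. log k_W was extrapolated to pure water by regression.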

[22] = Lipophilicity, log kw in acetonitrile aqueous system at pH 3.5; format: physicochemical; procedure, shortened: as §2
[23] = Lipophilicity, log kw in methanol aqueous system at pH 3.5; format: physicochemical; procedure, shortened: as §2
Escherichia coli [24] = assay: Antimicrobial activity against Escherichia coli ATCC 25922 at 100 ug/mL by disc-diffusion method; format: functional; conditions: read-out: IZ; procedure, shortened: as §1
Escherichia coli [25] = assay: Antimicrobial activity against Escherichia coli ATCC 25922 at 200 ug/mL by disc-diffusion method; format: functional; conditions: read-out: IZ; procedure, shortened: as §1
Pseudomonas aeruginosa [26] = assay: Antimicrobial activity against Pseudomonas aeruginosa ATCC 27853 at 100 ug/mL by disc-diffusion method; format: functional; conditions: read-out: IZ; procedure, shortened: as §1
[27] = Antiproliferative activity against human skin fibroblast assessed as cell viability at 1 uM by MTT assay; format: cell-based; conditions: human skin fibroblasts, read-out: Activity
Procedure, shortened: (§3)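 Log-phase cells, kept in supplemented RPMI 1640 (HSF in DMEM/10% FBS) at 37 °C, 5% CO2, were exposed 24 h to 1, 50 or 100 µM compound from DMSO. They were washed, given 0.5 mg/mL MTT in HEPES buffer pH 7.4 for 45 min at 37 °C, and formazan was dissolved in DMSO and read at 570 nm. Values are % viability versus control from three independent measurements.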

[28] = Antiproliferative activity against human skin fibroblast assessed as cell viability at 50 uM by MTT assay; format: cell-based; conditions: human skin fibroblasts, read-out: Activity
Procedure, shortened: (§4)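 MTT viability assay on primary human skin fibroblasts grown in DMEM with 10% FBS and penicillin/streptomycin. Compounds were dissolved in DMSO and given at 1, 50 or 100 µM for 24 h. Cells were washed in HEPES-buffered medium (pH 7.4) and then given MTT 0.5 mg mL⁻¹ for 45 min at 37 °C. Formazan was dissolved in DMSO and read at 570 nm. Viability is % of control; three independent measurements.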

[29] = Antiproliferative activity against human skin fibroblast assessed as cell viability at 100 uM by MTT assay; format: cell-based; conditions: human skin fibroblasts, read-out: Activity; procedure, shortened: as §4
[30] = Antiproliferative activity against human RPMI cells assessed as cell viability at 1 uM by MTT assay; format: functional; conditions: read-out: Activity; procedure, shortened: as §3
[31] = Antiproliferative activity against human RPMI cells assessed as cell viability at 50 uM by MTT assay; format: functional; conditions: read-out: Activity; procedure, shortened: as §3
[32] = Antiproliferative activity against human RPMI cells assessed as cell viability at 100 uM by MTT assay; format: functional; conditions: read-out: Activity; procedure, shortened: as §3
HeLa [33] = assay: Antiproliferative activity against human HeLa cells assessed as cell viability at 1 uM by MTT assay; format: functional; conditions: read-out: Activity; procedure, shortened: as §3
HeLa [34] = assay: Antiproliferative activity against human HeLa cells assessed as cell viability at 50 uM by MTT assay; format: functional; conditions: read-out: Activity; procedure, shortened: as §3
HeLa [35] = assay: Antiproliferative activity against human HeLa cells assessed as cell viability at 100 uM by MTT assay; format: functional; conditions: read-out: Activity; procedure, shortened: as §3
Candida albicans [36] = assay: Antimicrobial activity against Candida albicans ATCC 10231 after 24 hrs by microdilution assay; format: functional; conditions: ATCC 10231, 24 h

logKw [21]	logKw [22]	logKw [23]	Structure (SMILES)	zone of inhibition at 200 µg/mL (Pseudomonas aeruginosa [1]) [mm]	zone of inhibition at 100 µg/mL (Proteus vulgaris [2]) [mm]	zone of inhibition at 200 µg/mL (Proteus vulgaris [3]) [mm]	zone of inhibition at 100 µg/mL (Klebsiella pneumoniae [4]) [mm]	zone of inhibition at 200 µg/mL (Klebsiella pneumoniae [5]) [mm]	zone of inhibition at 100 µg/mL (Klebsiella aerogenes [6]) [mm]	zone of inhibition at 200 µg/mL (Klebsiella aerogenes [7]) [mm]	zone of inhibition at 100 µg/mL (Staphylococcus aureus [8]) [mm]	viability at 1 µM [27] [%]	viability at 50 µM [28] [%]	viability at 100 µM [29] [%]	viability at 1 µM [30] [%]	viability at 50 µM [31] [%]	viability at 100 µM [32] [%]	viability at 1 µM (HeLa [33]) [%]	viability at 50 µM (HeLa [34]) [%]	viability at 100 µM (HeLa [35]) [%]	further results
4.61	3.32	6	Clc1ccc(OCc2nnc3n2CCN3c2ccc(Cl)c(Cl)c2)c(Cl)c1	17	11	17	0	11	0	11	0										zone of inhibition at 200 µg/mL (Staphylococcus aureus [9]): 0 mm; zone of inhibition at 100 µg/mL [10]: 0 mm; zone of inhibition at 200 µg/mL [11]: 0 mm; zone of inhibition at 100 µg/mL (Streptococcus pyogenes [12]): 0 mm; zone of inhibition at 200 µg/mL (Streptococcus pyogenes [13]): 0 mm; zone of inhibition at 100 µg/mL (Streptococcus agalactiae [14]): 0 mm; zone of inhibition at 200 µg/mL (Streptococcus agalactiae [15]): 0 mm; zone of inhibition at 100 µg/mL (Candida albicans [16]): 0 mm; zone of inhibition at 200 µg/mL (Candida albicans [17]): 0 mm; zone of inhibition at 100 µg/mL (Aspergillus sp. [18]): 0 mm; zone of inhibition at 200 µg/mL (Aspergillus sp. [19]): 0 mm; MIC (Pseudomonas aeruginosa [20]): 36.3 µM (≈ 15.6 µg/mL); zone of inhibition at 100 µg/mL (Escherichia coli [24]): 0 mm; zone of inhibition at 200 µg/mL (Escherichia coli [25]): 0 mm; zone of inhibition at 100 µg/mL (Pseudomonas aeruginosa [26]): 11 mm
3.55	3.04	4.27	Cc1ccc(N2CCn3c(COc4ccc(Cl)cc4)nnc32)cc1									88.1	68.4	64.7	104	39.5	39.9	89	78.3	77.9	

The next lines start with the compound.

Structure (SMILES)	logKw [21]	logKw [22]	logKw [23]	zone of inhibition at 200 µg/mL (Pseudomonas aeruginosa [1]) [mm]	zone of inhibition at 100 µg/mL (Proteus vulgaris [2]) [mm]	zone of inhibition at 200 µg/mL (Proteus vulgaris [3]) [mm]	zone of inhibition at 100 µg/mL (Klebsiella pneumoniae [4]) [mm]	zone of inhibition at 200 µg/mL (Klebsiella pneumoniae [5]) [mm]	zone of inhibition at 100 µg/mL (Klebsiella aerogenes [6]) [mm]	zone of inhibition at 200 µg/mL (Klebsiella aerogenes [7]) [mm]	zone of inhibition at 100 µg/mL (Staphylococcus aureus [8]) [mm]	viability at 1 µM [27] [%]	viability at 50 µM [28] [%]	viability at 100 µM [29] [%]	viability at 1 µM [30] [%]	viability at 50 µM [31] [%]	viability at 100 µM [32] [%]	viability at 1 µM (HeLa [33]) [%]	viability at 50 µM (HeLa [34]) [%]	viability at 100 µM (HeLa [35]) [%]	further results
COc1ccc(N2CCn3c(COc4ccc(Cl)cc4)nnc32)cc1	1.52	1.54	1.88									80.3	67.1	64.6	99.7	98.4	94.9	81.5	72.1	68.9	
c1ccc(OCc2nnc3n2CCN3c2ccccc2)cc1	1.78	1.37	1.62									91.7	87.6	83	104	99	101	85.3	71.1	70.3	
Sc1nnc2n1CCN2c1ccc(Cl)cc1	-0.09			0	0	0	0	0	0	0	0										zone of inhibition at 200 µg/mL (Staphylococcus aureus [9]): 0 mm; zone of inhibition at 100 µg/mL [10]: 0 mm; zone of inhibition at 200 µg/mL [11]: 0 mm; zone of inhibition at 100 µg/mL (Streptococcus pyogenes [12]): 0 mm; zone of inhibition at 200 µg/mL (Streptococcus pyogenes [13]): 0 mm; zone of inhibition at 100 µg/mL (Streptococcus agalactiae [14]): 0 mm; zone of inhibition at 200 µg/mL (Streptococcus agalactiae [15]): 0 mm; zone of inhibition at 100 µg/mL (Candida albicans [16]): 17 mm; zone of inhibition at 200 µg/mL (Candida albicans [17]): 17 mm; zone of inhibition at 100 µg/mL (Aspergillus sp. [18]): 0 mm; zone of inhibition at 200 µg/mL (Aspergillus sp. [19]): 0 mm; MIC (Candida albicans [36]): 30.9 µM (≈ 7.81 µg/mL); zone of inhibition at 100 µg/mL (Escherichia coli [24]): 0 mm; zone of inhibition at 200 µg/mL (Escherichia coli [25]): 0 mm; zone of inhibition at 100 µg/mL (Pseudomonas aeruginosa [26]): 0 mm
COc1ccc(N2CCn3cnnc32)cc1	1.22	1.56	1.87									105	95.2	89.3	102	96.5	91.3	93	91.7	80.6	

Source: ChEMBL document CHEMBL1149773, “Synthesis, determination of the lipophilicity, anticancer and antimicrobial properties of some fused 1,2,4-triazole derivatives” (Eur J Med Chem, 2008)
